Experiment [1] deals with Synaptic vesicular amine transporter (Bos taurus, UniProt Q27963). As to the kind of experiment: Inhibitory constant for dopamine uptake into resealed bovine chromaffin granule ghosts through the vesicular monoamine transporter. In short, it runs like this:
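Resealed bovine chromaffin granule ghosts (20 mM Tris phosphate, 100 mM KCl, 150 mM sucrose, 10 mM fumarate, 100 µg/mL catalase, no ascorbate, pH 7.0; Ficoll/sucrose purified) preincubated 10 min at 30 °C in 0.3 M sucrose, 10 mM HEPES, 5 mM Mg-ATP, 5 mM MgSO4, catalase. Inhibitor (0 or 200 µM) added 2 min, then DA at six concentrations. Pellet catecholamines by HPLC-EC; Ki from competitive inhibition fit.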

Experiment [2] concerns the target Synaptic vesicular amine transporter (Bos taurus) (UniProt Q27963). As to the kind of experiment: Km DA/Ki ratio was determined by different ghost preparations. In short, it runs like this: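 Ratio of Km for dopamine to Ki, each measured on the same ghost preparation in the dopamine uptake competitive-inhibition kinetics; used to normalize Km variation between ghost preparations.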

Synaptic vesicular amine transporter, sequence (Q27963 whole entry): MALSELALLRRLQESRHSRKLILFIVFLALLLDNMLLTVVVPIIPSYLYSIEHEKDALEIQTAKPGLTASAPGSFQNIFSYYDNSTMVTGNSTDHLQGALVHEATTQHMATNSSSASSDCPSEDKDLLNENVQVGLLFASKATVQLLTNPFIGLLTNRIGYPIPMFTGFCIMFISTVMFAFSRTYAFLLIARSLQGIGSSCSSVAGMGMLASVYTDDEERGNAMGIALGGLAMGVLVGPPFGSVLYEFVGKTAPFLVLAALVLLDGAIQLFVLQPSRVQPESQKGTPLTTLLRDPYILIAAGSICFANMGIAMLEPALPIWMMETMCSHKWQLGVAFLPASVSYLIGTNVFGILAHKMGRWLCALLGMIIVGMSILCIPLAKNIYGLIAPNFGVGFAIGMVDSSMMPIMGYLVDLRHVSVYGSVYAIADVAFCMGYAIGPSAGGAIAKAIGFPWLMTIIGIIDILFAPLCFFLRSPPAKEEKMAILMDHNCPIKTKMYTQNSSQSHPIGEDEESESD
Synaptic vesicular amine transporter (Bos taurus), sequence (Q27963 whole entry): as above

On to `C=C(CN)c1ccc(I)cc1`, for which the affinity in experiment [1], expressed as Ki, was 12.9 µM. The Ratio in experiment [2] was determined as 2.96.
For `C=C(CNC)c1ccc(O)cc1`, in that order: 93.7 µM and 0.39.
For `C=C(c1ccc(O)cc1)C(C)N(CC)CC` (configuration not stated), in that order: 207 µM and 0.15.
For `C=C(CN)c1ccc(F)cc1`, in that order: 42.3 µM and 0.8.
Take `C=C(CN)c1ccc(Cl)cc1`: the Ki in experiment [1] is 18 µM. Besides, in experiment [2], the Ratio stood at 1.76.
For `C=C(CN)c1cccc(OC)c1`, in that order: 30.2 µM and 0.76.
For `C=C(CN)c1ccccc1`, in that order: 40.3 µM and 0.57.
For `C=C(c1ccccc1)C(C)N` (configuration not stated), in that order: 78.4 µM and 0.41.
`C=C(CN)c1cccc(O)c1` had a Ki in experiment [1] of 16.7 µM. Further, the Ratio in experiment [2] turned out to be 1.4.
For `C=C(CN(CC)CC)c1ccc(O)cc1`, in that order: 202 µM and 0.15.
For `C=C(CN)c1ccc(C)cc1`, in that order: 55.9 µM and 0.59.
For `NC/C(=C\Br)c1ccc(O)cc1`, in that order: 50 µM and 0.46.
For `C=C(CN)c1ccc(O)cc1`, the Ki in experiment [1] turned out to be 15.5 µM. In addition, in experiment [2], the Ratio amounted to 1.52.
For `C=C(CN)c1ccc(Br)cc1`, in that order: 17.7 µM and 1.79.
For `C=C(CN)c1ccc(OC)cc1`, in that order: 102 µM and 0.33.
For `C=C(C[n+]1ccccc1)c1ccccc1`, in that order: 241 µM and 0.12.

Usually Ki stands for the dissociation constant of the complex between target and ligand, obtained from inhibition or displacement. A low value points to tighter binding.

The record behind these values is ChEMBL document CHEMBL1145803, “Characterization of a series of 3-amino-2-phenylpropene derivatives as novel bovine chromaffin vesicular monoamine transporter inhibitors” (J Med Chem, 2003).
